Measurements: article PMC5575935 (Journal of the American Chemical Society, 2017)
Substitutions are numbered along the chain they refer to.

Experiments:
MAP2K6 [1] = target: T1, MAP2K6 (Homo sapiens, UniProt P52564); assay: IDUP library × library selection, enrichment of ligand:protein barcodes; type: binding
T1 sequence (P52564 1-334): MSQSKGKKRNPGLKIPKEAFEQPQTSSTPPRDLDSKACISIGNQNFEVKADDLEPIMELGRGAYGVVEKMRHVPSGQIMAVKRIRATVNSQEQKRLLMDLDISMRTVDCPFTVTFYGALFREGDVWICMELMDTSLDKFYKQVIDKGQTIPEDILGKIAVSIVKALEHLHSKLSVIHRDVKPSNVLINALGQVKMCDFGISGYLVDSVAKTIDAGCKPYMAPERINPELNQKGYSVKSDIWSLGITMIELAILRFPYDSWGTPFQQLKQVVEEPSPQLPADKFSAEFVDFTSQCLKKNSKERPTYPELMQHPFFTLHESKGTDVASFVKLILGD
Summary of the method: (§1)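 Kinases were expressed as SNAP fusions by transient transfection of pDEST-SNAP-kinase vectors into HEK293T cells. Each unpurified lysate was labelled with a 31-nt benzylguanine-linked oligonucleotide carrying a unique 6-nt barcode and a common 3′ 8-nt hybridization region. The pooled protein library was combined with 2 pmol of an equimolar library of 136 DNA-linked compounds. IDUP primer extension followed, and extended products encoding protein:ligand pairs were PCR-amplified for barcode enrichment.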

[2] = target: T2, MAP2K6EE (constitutively active MAP2K6 mutant, S207E and T211E) (Homo sapiens, UniProt P52564, S207E/T211E); assay: Z′-LYTE kinase activity after preincubation with EA and dialysis; type: biochemical; details: MAP2K6EE incubated with 100 µM EA, then dialyzed into EA-free buffer; vs DMSO
T2 sequence (P52564 1-334 S207E/T211E): T1 sequence (P52564 1-334) with S207E, T211E
Summary of the method: (§2)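 The kinase, either MAP2K6EE (S207E/T211E) or its C38A variant, was incubated with 100 µM test compound or DMSO. It was then dialyzed to remove free compound. Z′-LYTE kinase activity was measured as a function of kinase concentration.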

[3] = target: T3, C38A point mutant of MAP2K6EE (Homo sapiens, UniProt P52564, C38A/S207E/T211E); assay: as above; type: biochemical; details: C38A MAP2K6EE preincubated with 100 µM EA, then dialyzed; vs DMSO
T3 sequence (P52564 1-334 C38A/S207E/T211E): T1 sequence (P52564 1-334) with C38A, S207E, T211E
Summary of the method: as §2

MAP2K6 and other MAP2Ks = assay: LanthaScreen Eu binding assays on MAP2K family members; set-up: species or system human; details: LanthaScreen Eu assays and initial IDUP assay
GSK3α [4] = target: T4, GSK3α (Homo sapiens, UniProt P49840); assay: IDUP library × library selection, enrichment of ligand:protein barcodes; type: binding
T4 sequence (P49840 whole entry): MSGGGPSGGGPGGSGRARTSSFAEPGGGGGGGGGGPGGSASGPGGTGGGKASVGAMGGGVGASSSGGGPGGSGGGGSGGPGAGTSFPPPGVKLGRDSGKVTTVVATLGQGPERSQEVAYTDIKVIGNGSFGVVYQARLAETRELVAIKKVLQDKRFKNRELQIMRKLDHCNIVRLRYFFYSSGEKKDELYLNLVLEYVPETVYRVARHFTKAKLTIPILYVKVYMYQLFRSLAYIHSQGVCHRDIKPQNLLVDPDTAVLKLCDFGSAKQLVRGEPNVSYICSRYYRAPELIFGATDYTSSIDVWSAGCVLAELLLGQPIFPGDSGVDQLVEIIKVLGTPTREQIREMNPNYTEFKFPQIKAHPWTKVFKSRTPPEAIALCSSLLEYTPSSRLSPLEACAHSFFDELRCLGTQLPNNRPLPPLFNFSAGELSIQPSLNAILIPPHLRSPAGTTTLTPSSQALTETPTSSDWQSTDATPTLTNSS
Summary of the method: as §1

GSK3α [5] = target: T4, GSK3α; assay: Z′-LYTE kinase inhibition assay; type: biochemical; details: non-DNA tagged ligand
MAP2K6 [6] = target: T1, MAP2K6; assay: Z′-LYTE kinase inhibition assay; type: biochemical; details: nonelectrophilic analogs relative to EA

## C=C(CC)C(=O)c1ccc(OCC(=O)O)c(Cl)c1Cl [EA, ethacrynic acid]
MAP2K6 [1]
  IDUP enrichment: 4.7 fold
[2]
  apparent loss of kinase activity: 9 fold
[3]
  loss in inhibition potency: ~ 3.3 fold
MAP2K6 and other MAP2Ks
  affinity for MAP2K6 compared with other MAP2Ks: higher affinity for MAP2K6 than other MAP2Ks

## Cl.Cn1cc(C2=C(c3c4n(c5ccccc35)CCC(CN)C4)C(=O)NC2=O)c2ccccc21 (centres unmarked) [bisX, bisindolylmaleimide X]
GSK3α [4]
  IDUP enrichment: 4.7 fold
GSK3α [5]
  IC50: 115 nM

## CCC(C)C(=O)c1ccc(OCC(=O)O)c(Cl)c1Cl (centres unmarked) [dihydro-ethacrynic acid]
MAP2K6 [6]
  fold weaker inhibition of MAP2K6 than EA: > 30 fold

## O=C(O)COc1ccc(C(=O)c2cccs2)c(Cl)c1Cl [tienilic acid]
MAP2K6 [6]
  fold weaker inhibition of MAP2K6 than EA: > 30 fold
